Screening results from PubChem.
IDH1 mut inh: blocks human IDH1 R132H reductase activity | diaphorase/resazurin fluorescence, 60 min | O75874 | inhibition, % at 10 µM | actives 0.18% (n = 70,000); in the data active means inhibition above about 34%;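 further: 0% = DMSO and 100% = no enzyme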
Target sequence (O75874 whole entry R132H): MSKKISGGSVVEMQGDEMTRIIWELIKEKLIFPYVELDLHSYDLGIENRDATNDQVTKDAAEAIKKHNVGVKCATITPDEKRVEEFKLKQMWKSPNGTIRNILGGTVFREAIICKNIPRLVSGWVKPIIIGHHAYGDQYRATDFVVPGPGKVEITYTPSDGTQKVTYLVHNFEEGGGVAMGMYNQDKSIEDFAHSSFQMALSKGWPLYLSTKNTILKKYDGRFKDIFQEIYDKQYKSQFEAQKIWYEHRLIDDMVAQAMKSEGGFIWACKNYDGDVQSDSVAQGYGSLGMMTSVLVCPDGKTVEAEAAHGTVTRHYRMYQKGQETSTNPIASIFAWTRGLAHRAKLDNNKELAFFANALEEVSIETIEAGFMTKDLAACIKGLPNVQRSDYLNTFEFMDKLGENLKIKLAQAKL
KDM4C inh: KDM4C (human) demethylase inhibition; GST-KDM4C 2-372, H3K9me3 peptide, LANCE TR-FRET; actives 0.15% (n = 96,000); inhibition, % at 12.5 µM; Q9H3R0;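 active means mean replicate inhibition above about 25%, with at least 55% of replicates also reaching it, limit read from the data, passing the limit was not always enough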
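System – N-terminal GST-fused human GASC-1 (KDM4C) fragment, residues 2-372 · Input – enzyme final amount 10 nM · Technique – LANCE TR-FRET, Eu antibody, ULight-streptavidin, EDTA, ex 340 nm, em 618/671 nm · Medium – HEPES buffer, pH 7.5, plus ascorbate · Incubation – enzyme reaction 30 min, then detection 60 min, both room temperature · Reagent – H3K9me3 peptide with Fe(II)/2OG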
T cruzi growth: T. cruzi proliferation inhibition; T. cruzi beta-gal in NIH3T3, GalScreen luminescence, 90 h; inhibition, % at 8.34 µM; actives 5.9% (n = 77,000);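 active means mean inhibition above about 93%, with at least 55% of replicates each passing it, limit read from the data, passing the limit was not always enough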
* hit, by the source's call. Many of the other results were omitted from the sample, so hits are more common in it than they were.

`Cn1c(=O)nc2n(-c3ccc(Cl)c(Cl)c3)c3ccccc3cc-2c1=O` gave IDH1 mut inh 1.
COC(=O)c1ccc(NC(=O)CSc2ncnc3sc(C)c(C)c23)cc1 was read as IDH1 mut inh 0.
Screening C[C@H]1CN([C@@H](C)CO)C(=O)Cc2cc(NC(=O)Nc3cccc4ccccc34)ccc2O[C@H]1CN(C)Cc1ccc2c(c1)OCO2 returned IDH1 mut inh 0, KDM4C inh -1 and T cruzi growth 16.
`COc1ccc(S(=O)(=O)N(C)C[C@H]2OCCCC[C@@H](C)Oc3ccc(NC(=O)C4CCCCC4)cc3C(=O)N([C@H](C)CO)C[C@@H]2C)cc1` gave KDM4C inh -1 and T cruzi growth 37.
For CO[C@H]1CN(C)C(=O)c2cc(NC(=O)c3ccccc3)ccc2OC[C@@H](C)N(C(C)=O)C[C@@H]1C the results were IDH1 mut inh 87* and T cruzi growth -65.
Screening C[C@@H]1CCCCO[C@@H](CN(C)Cc2ccc(Cl)c(Cl)c2)[C@H](C)CN([C@H](C)CO)C(=O)c2cc(NC(=O)Nc3ccccc3)ccc2O1 returned KDM4C inh -1 and T cruzi growth 73.
For C[C@@H]1CN([C@@H](C)CO)S(=O)(=O)c2ccc(-c3ccccc3F)cc2O[C@H]1CN(C)S(C)(=O)=O the results were IDH1 mut inh -1, KDM4C inh 0 and T cruzi growth -57.
`CCOc1c(S(=O)(=O)NCc2ccccn2)ccc(Cl)c1Cl` gave IDH1 mut inh 0.
Screening C[C@H](CO)N1C[C@H](C)[C@@H](CN(C)Cc2ccc(Cl)c(Cl)c2)Oc2ccc(NC(=O)NC3CCCCC3)cc2C1=O returned IDH1 mut inh 2, KDM4C inh -1 and T cruzi growth 7.
For COc1ccc([N+](=O)[O-])cc1NC(=O)C(C)N(c1ccccc1)S(C)(=O)=O (stereo unspecified) the results were IDH1 mut inh 0.
Screening O=C(C[C@@H]1C[C@H]2c3cc(NC(=O)NC4CCCC4)ccc3O[C@H]2[C@@H](CO)O1)NCc1ccc(-c2ccccc2)cc1 returned IDH1 mut inh 0, KDM4C inh 1 and T cruzi growth 85.
Screening C[C@@H]1CN([C@@H](C)CO)S(=O)(=O)c2ccc(C#CCN(C)C)cc2O[C@@H]1CN(C)Cc1ccc(F)cc1 returned IDH1 mut inh 0, KDM4C inh 4 and T cruzi growth 61.
For CC(NS(=O)(=O)c1ccccc1)C(=O)Nc1cc(Cl)ccc1Oc1ccccc1 (stereo unspecified) the results were IDH1 mut inh 0.
For COc1ccccc1-n1c(SC(C)C(=O)N2CCCCC2)nc2ccc(I)cc2c1=O (stereo unspecified) the results were IDH1 mut inh 0.
CN(C)CCCNc1ncnc(N)c1[N+](=O)[O-] was read as IDH1 mut inh 0.
Screening C[C@@H]1CN([C@H](C)CO)C(=O)c2cc(C#Cc3ccccc3F)cnc2O[C@H]1CN(C)C(=O)Cc1ccncc1 returned KDM4C inh -1 and T cruzi growth 97.
CCS(=O)(=O)N1CCCCN2[C@H](CO)[C@H](c3ccc(-c4ccccc4)cc3)[C@H]2C1 was read as KDM4C inh 0 and T cruzi growth 84.
`O=C1C(=O)N(CCCn2ccnc2)C(c2cccs2)C1C(=O)c1cc2ccccc2o1` (stereo unspecified) gave IDH1 mut inh 2.
For CC(C)CC#Cc1ccc2c(c1)O[C@@H](CN(C)C(=O)c1cccnc1)[C@@H](C)CN([C@@H](C)CO)S2(=O)=O the results were IDH1 mut inh 39*, KDM4C inh 47* and T cruzi growth 58.
CCCC(=O)Nc1ccc2c(c1)OC[C@H](C)N(C(=O)c1cccnc1)C[C@@H](C)[C@@H](OC)CN(C)C2=O was read as IDH1 mut inh 0, KDM4C inh 12 and T cruzi growth 13.
For CCCNC(=O)Nc1ccc2c(c1)OC[C@H](C)N(C(=O)C1CCOCC1)C[C@H](C)[C@H](OC)CN(C)C2=O the results were IDH1 mut inh 2, KDM4C inh 35* and T cruzi growth 49.
For C=CC(C)(O)CC/C=C(\C)C(=O)OC1C2OC2(C)C2C(OC3OC(COC4OC(CO)C(O)C(O)C4O)C(O)C(O)C3O)OC=CC12O (stereo unspecified) the results were IDH1 mut inh -1.
`CCCN(C)C[C@@H]1Oc2cc(C#Cc3ccccc3)ccc2S(=O)(=O)N([C@@H](C)CO)C[C@H]1C` gave IDH1 mut inh -2, KDM4C inh 4 and T cruzi growth 26.
`CCn1c(SCC(=O)Nc2ccc(Cl)cc2Cl)nnc1-c1cccc(Cl)c1` gave IDH1 mut inh 0.
`NS(=O)(=O)c1ccc(NC(=S)NCc2ccccn2)cc1` gave IDH1 mut inh 0.
Screening Cc1ccc(Cl)cc1NC(=O)C(C)n1cc([N+](=O)[O-])cn1 (stereo unspecified) returned IDH1 mut inh 0.
For C[C@@H]1CCCCO[C@@H](CN(C)C(=O)Nc2ccc(C(F)(F)F)cc2)[C@H](C)CN([C@@H](C)CO)C(=O)c2cc(NC(=O)Nc3ccc4c(c3)OCO4)ccc2O1 the results were IDH1 mut inh 3, KDM4C inh -2 and T cruzi growth 112*.
Screening C[C@H]1CN([C@@H](C)CO)S(=O)(=O)c2ccc(C#CCN(C)C)cc2O[C@@H]1CN(C)Cc1ccncc1 returned IDH1 mut inh 5, KDM4C inh 2 and T cruzi growth 97*.
Screening COCC#Cc1ccc2c(c1)O[C@H](CN(C)S(=O)(=O)c1ccc(F)cc1)[C@H](C)CN([C@H](C)CO)S2(=O)=O returned IDH1 mut inh 1, KDM4C inh 2 and T cruzi growth 68.
COC(=O)C[C@@H]1C[C@@H]2c3cc(NC(=O)Nc4ccccc4F)ccc3O[C@@H]2[C@@H](CO)O1 was read as IDH1 mut inh 81*, KDM4C inh 41* and T cruzi growth 60.
COC(=O)/C=C/c1cc(O)ccc1O was read as IDH1 mut inh 89*.
COc1ccc(OC)c(NC(=O)CN(c2cc(C(F)(F)F)ccc2Cl)S(C)(=O)=O)c1 was read as IDH1 mut inh 0.
C[C@@H]1CN([C@@H](C)CO)C(=O)c2c(c3ccccc3n2C)-c2ccccc2CO[C@@H]1CN(C)Cc1ccncc1 was read as IDH1 mut inh 47*, KDM4C inh 0 and T cruzi growth -10.
For Cc1ccc(NC(=O)CSC2CC(=O)N(c3ccc(Cl)cc3)C2=O)cc1 (stereo unspecified) the results were IDH1 mut inh 0.
For C[C@@H]1CN([C@@H](C)CO)S(=O)(=O)c2ccc(C3=CCCCC3)cc2O[C@@H]1CN(C)Cc1cccnc1 the results were IDH1 mut inh 38* and KDM4C inh 0.
Screening CCC(=O)N(C)C[C@@H]1Oc2cc(C#Cc3ccccc3)ccc2S(=O)(=O)N([C@@H](C)CO)C[C@@H]1C returned IDH1 mut inh 11 and KDM4C inh 34*.
For C/C=C/c1cnc2c(c1)C(=O)N([C@@H](C)CO)C[C@H](C)[C@H](CN(C)Cc1ccc3c(c1)OCO3)O2 the results were IDH1 mut inh 0 and KDM4C inh -3.
`CO[C@@H]1CN(C)C(=O)c2ccc(NC(=O)NC(C)C)cc2OC[C@H](C)N(C(=O)CC2CC2)C[C@@H]1C` gave IDH1 mut inh 7, KDM4C inh 51* and T cruzi growth -39.
